The text below walks through data of ChEMBL document CHEMBL1152447, “Benzothiopyranoindole-based antiproliferative agents: synthesis, cytotoxicity, nucleic acids interaction, and topoisomerases inhibition properties” (J Med Chem, 2009).

Molecules are shown by their SMILES. The source made the active and inactive calls. The calls are words filed in the database; no cut-off is given here.

Assay [1] deals with HeLa. In words: Cytotoxicity against human HeLa cells after 72 hrs by trypan blue assay. It is filed as functional, cell-based. A digest of the protocol: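 HeLa cells grown in Nutrient Mixture F-12 with 10% heat-inactivated FCS at 37 °C, 5% CO2. Seeded at 4 × 10^4 per well for 24 h, then medium replaced with fresh medium containing test agents for 72 h. Viability by trypan blue. IC50 is the concentration reducing cell number by 50% versus control.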

For assay [2], the system named is Nucleic Acid. In words: Binding affinity to salmon testes DNA assessed as negative dichroic signal at 0.04 drug to DNA ratio by LD spectra. It is filed as nucleic-acid assay. The conditions noted are these: Salmonidae. A digest of the protocol:
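LD spectra of salmon testes DNA (1.9 × 10^-3 M) in ETN buffer (10 mM TRIS, 10 mM NaCl, 1 mM EDTA, pH 7) at 25 °C over several [drug]/[DNA] ratios. Orientation by shear gradient of 500-700 rpm; each spectrum accumulated four times.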

The subject of assay [3] is HL-60. Put plainly: Cytotoxicity against human HL60 cells after 72 hrs by trypan blue assay. It is filed as functional, cell-based. The conditions noted are these: HL-60, 72 h. A digest of the protocol: (§1)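 Cells seeded at 4 × 10^4 per well and cultured 24 h at 37 °C in 5% CO2. Test agents then added to the complete medium for a further 72 h. Viable cells counted by trypan blue. IC50 is the concentration giving 50% fewer cells than control cultures. HL-60 grown in RPMI 1640 + 15% heat-inactivated FCS; HL-60/MX2 grown in RPMI 1640 + 10% heat-inactivated FCS.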

Assay [4] concerns the target DNA topoisomerase 2-alpha (Homo sapiens) (UniProt P11388). In words: Inhibition of human recombinant topoisomerase 2 relaxation activity assessed as supercoiled pBR322 DNA at 2.5 uM. The essentials: (§2)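 Human recombinant topoisomerase IIα (1 U) relaxation of supercoiled pBR322 (0.25 μg) with compound, 60 min at 37 °C. Stopped with SDS/proteinase K (50 μg/mL, 30 min, 37 °C). Products separated on 1% agarose, stained with ethidium bromide 1 μg/mL, UV imaging. Inhibition judged by retained supercoiled DNA. Gels representative of three experiments.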

For assay [5] the target is unchanged. Put plainly: Inhibition of human recombinant topoisomerase 2 relaxation activity assessed as supercoiled pBR322 DNA at 8 uM. A digest of the protocol: as §2
The nature of assay [6]: Stabilization of supercoiled pBR322 DNA-human recombinant topoisomerase 2 complex assessed as reduction in linear DNA formation at 8 uM.
The target of assay [7] is DNA topoisomerase 2-alpha (Homo sapiens) (UniProt P11388). In words: Inhibition of human recombinant topoisomerase 2-mediated end-labeled DNA cleavage in absence of ATP at 5 uM.
Chain of DNA topoisomerase 2-alpha (Homo sapiens) (P11388 whole entry): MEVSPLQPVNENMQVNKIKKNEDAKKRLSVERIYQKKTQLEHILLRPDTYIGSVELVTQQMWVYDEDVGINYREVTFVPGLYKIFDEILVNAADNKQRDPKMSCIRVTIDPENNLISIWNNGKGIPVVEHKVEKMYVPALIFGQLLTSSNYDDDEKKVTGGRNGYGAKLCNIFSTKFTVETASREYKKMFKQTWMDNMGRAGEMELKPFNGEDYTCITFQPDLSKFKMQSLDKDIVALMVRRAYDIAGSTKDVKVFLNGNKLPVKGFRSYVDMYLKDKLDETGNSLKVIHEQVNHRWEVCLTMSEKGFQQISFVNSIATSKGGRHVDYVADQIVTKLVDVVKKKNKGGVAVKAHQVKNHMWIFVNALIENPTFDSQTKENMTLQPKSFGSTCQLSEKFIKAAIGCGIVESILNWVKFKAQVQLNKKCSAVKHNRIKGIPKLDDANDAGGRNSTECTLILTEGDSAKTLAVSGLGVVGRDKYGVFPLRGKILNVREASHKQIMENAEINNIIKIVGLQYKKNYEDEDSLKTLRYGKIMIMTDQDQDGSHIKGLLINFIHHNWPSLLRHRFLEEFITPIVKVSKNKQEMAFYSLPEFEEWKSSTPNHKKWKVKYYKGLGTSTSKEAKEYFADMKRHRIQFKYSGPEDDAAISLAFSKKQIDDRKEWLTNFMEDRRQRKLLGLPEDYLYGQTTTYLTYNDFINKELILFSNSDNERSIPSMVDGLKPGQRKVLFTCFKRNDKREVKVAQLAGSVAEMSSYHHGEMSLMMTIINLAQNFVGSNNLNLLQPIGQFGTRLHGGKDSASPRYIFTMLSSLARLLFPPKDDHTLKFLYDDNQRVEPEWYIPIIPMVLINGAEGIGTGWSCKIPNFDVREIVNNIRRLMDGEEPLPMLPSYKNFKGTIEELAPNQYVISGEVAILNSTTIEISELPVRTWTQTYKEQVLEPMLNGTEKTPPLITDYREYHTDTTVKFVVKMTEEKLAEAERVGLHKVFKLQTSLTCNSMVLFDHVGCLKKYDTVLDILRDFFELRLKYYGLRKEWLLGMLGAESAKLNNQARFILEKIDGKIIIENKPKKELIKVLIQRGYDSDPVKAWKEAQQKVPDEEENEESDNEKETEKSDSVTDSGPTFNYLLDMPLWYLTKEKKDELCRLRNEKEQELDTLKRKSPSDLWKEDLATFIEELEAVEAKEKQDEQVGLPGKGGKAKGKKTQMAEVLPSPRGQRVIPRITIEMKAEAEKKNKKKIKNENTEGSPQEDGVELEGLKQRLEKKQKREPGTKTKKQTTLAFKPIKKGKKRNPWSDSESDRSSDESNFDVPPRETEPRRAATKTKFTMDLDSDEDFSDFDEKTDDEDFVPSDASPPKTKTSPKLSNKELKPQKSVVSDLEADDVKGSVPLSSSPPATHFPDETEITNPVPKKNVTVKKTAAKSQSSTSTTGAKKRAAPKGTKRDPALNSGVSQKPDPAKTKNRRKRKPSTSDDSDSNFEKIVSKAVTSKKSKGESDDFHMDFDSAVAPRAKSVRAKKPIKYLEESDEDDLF
For assay [8] the target is unchanged. Put plainly: Inhibition of human recombinant topoisomerase 2-mediated end-labeled DNA cleavage in absence of ATP at 200 uM.
A short description of assay [9]: Stabilization of supercoiled pBR322 DNA-human recombinant topoisomerase 2 complex assessed as reduction in linear DNA formation.
Assay [10] has as its target DNA topoisomerase 2-alpha (Homo sapiens) (UniProt P11388). In words: Inhibition of human recombinant topoisomerase 2 relaxation activity assessed as supercoiled pBR322 DNA at 5 uM. A digest of the protocol:
as §2

The target is the same in assay [11]. Put plainly: Inhibition of human recombinant topoisomerase 2 relaxation activity assessed as supercoiled pBR322 DNA. A digest of the protocol: as §2
Assay [12] in a line: Cytotoxicity against human mitoxantrone-resistant HL60/MX2 cells after 72 hrs by trypan blue assay. It is filed as functional, cell-based. Conditions: HL60/MX2, 72 h. The essentials: as §1
Assay [13] has as its system HL-60. In words: Ratio of IC50 for mitoxantrone-resistant human HL60/MX2 cells to IC50 for human HL60 cells.
Assay [14] concerns the target T1, Topoisomerase I (Bos taurus) (UniProt Q2HPH0).
T1 sequence (whole entry): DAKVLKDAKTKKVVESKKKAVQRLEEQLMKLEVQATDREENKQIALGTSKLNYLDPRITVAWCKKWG
In words: Inhibition of calf thymus topoisomerase 1-mediated supercoiled pBR322DNA relaxation activity. The essentials:
(§3)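 Calf thymus topoisomerase I (2 U) incubated with supercoiled pBR322 (0.25 μg) and compound for 60 min at 37 °C. Stopped with SDS stop buffer plus 50 μg/mL proteinase K for 30 min at 37 °C. Run on 1% agarose, stained with ethidium bromide 1 μg/mL in TAE, imaged under UV. Gels representative of three experiments.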

Assay [15] is described as follows: Stabilization of supercoiled pBR322 DNA-human recombinant topoisomerase 2 complex assessed as reduction in linear DNA formation at 5 uM.
The target of assay [16] is T1, Topoisomerase I (Bos taurus). Put plainly: Inhibition of calf thymus topoisomerase 1-mediated supercoiled pBR322DNA relaxation activity at 10 uM. A digest of the protocol:
as §3

Assay [17] in a line: Stabilization of supercoiled pBR322 DNA-human recombinant topoisomerase 2 complex assessed as reduction in linear DNA formation at 20 uM.
Assay [18] in a line: Stabilization of supercoiled pBR322 DNA-human recombinant topoisomerase 2 complex assessed as reduction in linear DNA formation at 10 uM.

Usually IC50 stands for the concentration that gives 50% inhibition. Turning to `CCN(CC)CCCn1c2ccccc2c2sc3cc(OC)ccc3c(=O)c21`, the IC50 amounted to 3900 nM in assay [1] and 2400 nM in assay [3]. For the same compound, the result in [2] and in assay [4] was Active.
As to `COc1cc(NS(C)(=O)=O)ccc1Nc1c2ccccc2nc2ccccc12`, the result in assay [5] and in [6] was Active.
As for `CN(C)CCCn1c2ccccc2c2sc3cc(Cl)ccc3c(=O)c21`, the results for the IC50 in assay [1] and in [3] were 14000 nM and 7190 nM, respectively.
For `COc1ccc2c(=O)c3c(sc2c1)c1cc(OC)ccc1n3CCCN(C)C`, in that order: 2600 nM and 1350 nM.
For `COc1ccc2c(=O)c3[nH]c4ccc(OC)cc4c3sc2c1`, in that order: over 20000 nM and over 20000 nM.
For the compound `CN(C)CCn1c2ccccc2c2sc3cc(Cl)ccc3c(=O)c21`, the IC50 in assay [1] is 1530 nM; in assay [3], 1310 nM.
For `COc1ccc2c(=O)c3c(sc2c1)c1cc(Cl)ccc1n3CCCN(C)C`, in that order: 1850 nM and 1070 nM.
For `CCN(CC)CCn1c2ccccc2c2sc3cc(Cl)ccc3c(=O)c21`, in that order: 4330 nM and 3210 nM.
As to `COc1ccc2c(=O)c3c(sc2c1)c1cc(OC)ccc1n3CCN(C)C`, the outcome in assay [7], in assay [8], in [10] and in assay [4] was Active. Besides, the values for the IC50 in [1] and in assay [3] were 2150 nM and 660 nM, respectively. In addition, in [9], the outcome was inactive. The Activity entry in assay [11] was “Dose-dependent effect”.
On to `O=c1c2ccc(Cl)cc2sc2c1[nH]c1ccccc12`, for which the IC50 in assay [1] and in assay [3] was over 20000 nM throughout.
With `CCN(CC)CCCn1c2ccc(OC)cc2c2sc3cc(OC)ccc3c(=O)c21`, the IC50 in assay [1] was 2500 nM; in [3], 1500 nM.
For `CCN(CC)CCCn1c2ccccc2c2sc3cc(Cl)ccc3c(=O)c21`, in that order: 2910 nM and 2640 nM.
For `CCN(CC)CCCn1c2ccc(Cl)cc2c2sc3cc(OC)ccc3c(=O)c21`, in that order: 1680 nM and 1020 nM.
For `COc1ccc2c(=O)c3c(sc2c1)c1cc(Cl)ccc1n3CCN(C)C`, in that order: 1820 nM and 1170 nM.
As to `CCN(CC)CCn1c2ccc(OC)cc2c2sc3cc(OC)ccc3c(=O)c21`, the IC50 in [1] stood at 2300 nM; in [3], 1100 nM.
With `COc1ccc2c(=O)c3[nH]c4ccccc4c3sc2c1`, the IC50 in assay [1] and in assay [3] was over 20000 nM throughout. The outcome in assay [2] and in assay [4] was Active.
With `COc1ccc2c(=O)c3c(sc2c1)c1ccccc1n3CCN(C)C`, the IC50 came out at 2350 nM in assay [12], 1300 nM in [1] and 410 nM in [3]. For the same compound, the “Ratio IC50” value in assay [13] came out at 6. Besides, the outcome in [2], in assay [15], in [16], in assay [10], in assay [4] and in [17] was Active. Also, the result in assay [18] was Active. Besides, the Activity entry in assay [14] and in assay [11] was “Dose-dependent effect” throughout.
Regarding `CCN(CC)CCn1c2ccccc2c2sc3cc(OC)ccc3c(=O)c21`, the IC50 in assay [1] turned out to be 2700 nM; in assay [3] it was 1800 nM. Also, the result in [2] and in [4] was Active.
As for `CCN(CC)CCn1c2ccc(Cl)cc2c2sc3cc(OC)ccc3c(=O)c21`, the IC50 is 1120 nM in assay [1] and 710 nM in assay [3].
Turning to `COc1ccc2c(=O)c3[nH]c4ccc(Cl)cc4c3sc2c1`, the IC50 in [1] and in [3] was over 20000 nM each time.
For `COc1ccc2c(=O)c3c(sc2c1)c1ccccc1n3CCCN(C)C`, the IC50 in assay [1] turned out to be 2900 nM; in assay [3] it was 1900 nM. Also, the outcome in assay [4] was Active.
`Cc1c2ccncc2c(C)c2c1[nH]c1ccccc12` [ELLIPTECINE]: the values for the IC50 in assay [1] and in assay [3] were 290 nM and 660 nM, respectively.
